Laboratory results taken from ChEMBL document CHEMBL4665633, “Cereblon versus VHL: Hijacking E3 ligases against each other using PROTACs” (Bioorg Med Chem, 2019).
The source made the active and inactive calls. The calls are words filed in the database; no cut-off is given here.

What was measured:
Format in all cases: cell-based
[1] = molecular target: T1, Protein cereblon/von Hippel-Lindau disease tumor suppressor (Homo sapiens, UniProt P40337+Q96SW2); assay: Protac activity at VHL/CRBN in human HeLa cells assessed as hook effect at > 1 uM
Target sequence in this assay (P40337 whole entry, looked up): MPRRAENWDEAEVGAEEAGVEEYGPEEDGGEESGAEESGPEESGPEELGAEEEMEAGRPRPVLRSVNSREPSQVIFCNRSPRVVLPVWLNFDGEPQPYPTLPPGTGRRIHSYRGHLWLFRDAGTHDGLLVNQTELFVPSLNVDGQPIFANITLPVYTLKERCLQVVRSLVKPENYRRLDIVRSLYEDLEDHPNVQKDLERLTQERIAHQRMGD
Target sequence in this assay (Q96SW2 whole entry, looked up): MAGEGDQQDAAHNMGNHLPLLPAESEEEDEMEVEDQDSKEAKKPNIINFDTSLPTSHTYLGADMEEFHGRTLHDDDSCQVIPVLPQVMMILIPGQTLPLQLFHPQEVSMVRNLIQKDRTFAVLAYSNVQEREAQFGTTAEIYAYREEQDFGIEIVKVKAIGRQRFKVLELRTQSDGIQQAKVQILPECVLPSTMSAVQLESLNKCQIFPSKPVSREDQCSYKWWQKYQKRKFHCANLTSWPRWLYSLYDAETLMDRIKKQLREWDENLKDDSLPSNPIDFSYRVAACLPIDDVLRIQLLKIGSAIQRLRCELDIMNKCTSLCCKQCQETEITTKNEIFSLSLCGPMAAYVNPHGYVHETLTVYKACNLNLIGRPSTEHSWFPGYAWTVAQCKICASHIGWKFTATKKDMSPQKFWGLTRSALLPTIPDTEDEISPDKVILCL

[2] = molecular target: T1, Protein cereblon/von Hippel-Lindau disease tumor suppressor; assay: Protac activity at VHL/CRBN in human HeLa cells assessed as CRBN protein abundance at 1 uM after 8 hrs by Western blot analysis relative to DMSO
Summary of the method: (§1)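 HeLa cells seeded overnight, then exposed to 1 µM compound (0.1% v/v DMSO final) over a time course. Cells were DPBS-washed and RIPA-lysed with protease inhibitors and benzonase; equal protein was loaded. Immunoblots for CRBN and VHL isoforms were quantified against β-tubulin and reported relative to the averaged 0.1% DMSO vehicle.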
Target sequence in this assay (P40337 whole entry, looked up): as the sequence (P40337 whole entry, looked up) above
Target sequence in this assay (Q96SW2 whole entry, looked up): as the sequence (Q96SW2 whole entry, looked up) above

[3] = molecular target: T1, Protein cereblon/von Hippel-Lindau disease tumor suppressor; assay: Protac activity at VHL/CRBN in human HeLa cells assessed as pVHL30 protein abundance at 1000 nM after 4 hrs by Western blot analysis relative to DMSO
Summary of the method: (§2)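 HeLa cells (5 × 10⁵, DMEM + 10% FBS, 37 °C, 5% CO₂, ≤30 passages) seeded overnight, then treated 4 h with compound at single or graded concentrations (0.1% v/v DMSO final). RIPA lysates equalised by Bradford; SDS-PAGE and anti-CRBN/anti-VHL immunoblots; bands normalised to β-tubulin and expressed as % of mean DMSO vehicle. DC₅₀ from fit of band intensity versus log[concentration].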
Target sequence in this assay (P40337 whole entry, looked up): as the sequence (P40337 whole entry, looked up) above
Target sequence in this assay (Q96SW2 whole entry, looked up): as the sequence (Q96SW2 whole entry, looked up) above

[4] = molecular target: T1, Protein cereblon/von Hippel-Lindau disease tumor suppressor; assay: Protac activity at VHL/CRBN in HEK293 cells assessed as pVHL19 protein abundance at 1 uM after 1 hr by Western blot analysis relative to DMSO
Summary of the method: (§3)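 HEK293 cells (DMEM, 10% FBS, penicillin/streptomycin, L-glutamine; 37 °C, 5% CO2; ≤30 passages) seeded at 1 × 10⁶ per well overnight, then treated with compound at 0.1% v/v final DMSO. Cells were lysed in RIPA with protease inhibitors and benzonase, then clarified. Equal Bradford-quantified protein was immunoblotted for CRBN/VHL. Bands were normalised to β-tubulin and expressed as % of mean 0.1% DMSO vehicle.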
Target sequence in this assay (P40337 whole entry, looked up): as the sequence (P40337 whole entry, looked up) above
Target sequence in this assay (Q96SW2 whole entry, looked up): as the sequence (Q96SW2 whole entry, looked up) above

[5] = molecular target: T1, Protein cereblon/von Hippel-Lindau disease tumor suppressor; assay: Protac activity at VHL/CRBN in human HeLa cells assessed as CRBN protein abundance at 10 nM after 4 hrs by Western blot analysis relative to DMSO; summary of the method: as §2
Target sequence in this assay (P40337 whole entry, looked up): as the sequence (P40337 whole entry, looked up) above
Target sequence in this assay (Q96SW2 whole entry, looked up): as the sequence (Q96SW2 whole entry, looked up) above

[6] = molecular target: T1, Protein cereblon/von Hippel-Lindau disease tumor suppressor; assay: Protac activity at VHL/CRBN in human HeLa cells assessed as induction of VHL degradation at 1 uM after 4 hrs by Western blot analysis; summary of the method: as §2
Target sequence in this assay (P40337 whole entry, looked up): as the sequence (P40337 whole entry, looked up) above
Target sequence in this assay (Q96SW2 whole entry, looked up): as the sequence (Q96SW2 whole entry, looked up) above

[7] = molecular target: T1, Protein cereblon/von Hippel-Lindau disease tumor suppressor; assay: Protac activity at VHL/CRBN in human HeLa cells assessed as pVHL19 protein abundance at 10 nM after 4 hrs by Western blot analysis relative to DMSO; summary of the method: as §2
[8] = molecular target: T1, Protein cereblon/von Hippel-Lindau disease tumor suppressor; assay: Protac activity at VHL/CRBN in human HeLa cells assessed as pVHL19 protein abundance at 1000 nM after 4 hrs by Western blot analysis relative to DMSO; summary of the method: as §2
[9] = molecular target: T1, Protein cereblon/von Hippel-Lindau disease tumor suppressor; assay: Protac activity at VHL/CRBN in HEK293 cells assessed as pVHL30 protein abundance at 50 nM after 4 hrs by Western blot analysis relative to DMSO; summary of the method: as §3
[10] = molecular target: T1, Protein cereblon/von Hippel-Lindau disease tumor suppressor; assay: Protac activity at VHL/CRBN in HEK293 cells assessed as pVHL30 protein abundance at 500 nM after 4 hrs by Western blot analysis relative to DMSO; summary of the method: as §3
[11] = molecular target: T1, Protein cereblon/von Hippel-Lindau disease tumor suppressor; assay: Protac activity at VHL/CRBN in human HeLa cells assessed as pVHL19 protein abundance at 100 nM after 4 hrs by Western blot analysis relative to DMSO; summary of the method: as §2
[12] = molecular target: T1, Protein cereblon/von Hippel-Lindau disease tumor suppressor; assay: Protac activity at VHL/CRBN in human HeLa cells assessed as CRBN protein abundance at 500 nM after 4 hrs by Western blot analysis relative to DMSO; summary of the method: as §2
[13] = molecular target: T1, Protein cereblon/von Hippel-Lindau disease tumor suppressor; assay: Protac activity at VHL/CRBN in human HeLa cells assessed as pVHL30 protein abundance at 1 uM after 4 hrs by Western blot analysis relative to DMSO; summary of the method: as §1
[14] = molecular target: T1, Protein cereblon/von Hippel-Lindau disease tumor suppressor; assay: Protac activity at VHL/CRBN in HEK293 cells assessed as pVHL30 protein abundance at 1 uM after 2 hrs by Western blot analysis relative to DMSO; summary of the method: as §3
[15] = molecular target: T1, Protein cereblon/von Hippel-Lindau disease tumor suppressor; assay: Protac activity at VHL/CRBN in HEK293 cells assessed as pVHL30 protein abundance at 5 nM after 4 hrs by Western blot analysis relative to DMSO; summary of the method: as §3
[16] = molecular target: T1, Protein cereblon/von Hippel-Lindau disease tumor suppressor; assay: Protac activity at VHL/CRBN in HEK293 cells assessed as CRBN protein abundance at 1000 nM after 4 hrs by Western blot analysis relative to DMSO; summary of the method: as §3
[17] = molecular target: T1, Protein cereblon/von Hippel-Lindau disease tumor suppressor; assay: Protac activity at VHL/CRBN in human HeLa cells assessed as pVHL30 protein abundance at 500 nM after 4 hrs by Western blot analysis relative to DMSO; summary of the method: as §2
[18] = molecular target: T1, Protein cereblon/von Hippel-Lindau disease tumor suppressor; assay: Protac activity at VHL/CRBN in human HeLa cells assessed as pVHL30 protein abundance at 1 uM after 2 hrs by Western blot analysis relative to DMSO; summary of the method: as §1
[19] = molecular target: T1, Protein cereblon/von Hippel-Lindau disease tumor suppressor; assay: Protac activity at VHL/CRBN in HEK293 cells assessed as pVHL19 protein abundance at 1 uM after 4 hrs by Western blot analysis relative to DMSO; summary of the method: as §3
[20] = molecular target: T1, Protein cereblon/von Hippel-Lindau disease tumor suppressor; assay: Protac activity at VHL/CRBN in HEK293 cells assessed as CRBN protein abundance at 10 nM after 4 hrs by Western blot analysis relative to DMSO; summary of the method: as §3
[21] = molecular target: T1, Protein cereblon/von Hippel-Lindau disease tumor suppressor; assay: Protac activity at VHL/CRBN in HEK293 cells assessed as CRBN protein abundance at 10000 nM after 4 hrs by Western blot analysis relative to DMSO; summary of the method: as §3
[22] = molecular target: T1, Protein cereblon/von Hippel-Lindau disease tumor suppressor; assay: Protac activity at VHL/CRBN in human HeLa cells assessed as pVHL30 protein abundance at 10000 nM after 4 hrs by Western blot analysis relative to DMSO; summary of the method: as §2
[23] = molecular target: T1, Protein cereblon/von Hippel-Lindau disease tumor suppressor; assay: Protac activity at VHL/CRBN in HEK293 cells assessed as pVHL19 protein abundance at 1 uM after 8 hrs by Western blot analysis relative to DMSO; summary of the method: as §3
[24] = molecular target: T1, Protein cereblon/von Hippel-Lindau disease tumor suppressor; assay: Protac activity at VHL/CRBN in human HeLa cells assessed as induction of VHL degradation at 1 uM after 1 to 24 hrs by Western blot analysis; conditions: time hrs 1-24; summary of the method: as §1
[25] = molecular target: T1, Protein cereblon/von Hippel-Lindau disease tumor suppressor; assay: Protac activity at VHL/CRBN in HEK293 cells assessed as pVHL30 protein abundance at 1 uM after 12 hrs by Western blot analysis relative to DMSO; summary of the method: as §3
[26] = molecular target: T1, Protein cereblon/von Hippel-Lindau disease tumor suppressor; assay: Protac activity at VHL/CRBN in human HeLa cells assessed as induction of CRBN degradation after 4 hrs by Western blot analysis; summary of the method: as §2
Target sequence in this assay (P40337 whole entry): as the sequence (P40337 whole entry, looked up) above
Target sequence in this assay (Q96SW2 whole entry): as the sequence (Q96SW2 whole entry, looked up) above

[27] = molecular target: T1, Protein cereblon/von Hippel-Lindau disease tumor suppressor; assay: Protac activity at VHL/CRBN in HEK293 cells assessed as CRBN protein abundance at 1 uM after 4 hrs by Western blot analysis relative to DMSO; summary of the method: as §3
[28] = molecular target: T1, Protein cereblon/von Hippel-Lindau disease tumor suppressor; assay: Protac activity at VHL/CRBN in human HeLa cells assessed as pVHL19 protein abundance at 1 uM after 24 hrs by Western blot analysis relative to DMSO; summary of the method: as §1
[29] = molecular target: T1, Protein cereblon/von Hippel-Lindau disease tumor suppressor; assay: Protac activity at VHL/CRBN in human HeLa cells assessed as CRBN protein abundance at 5000 nM after 4 hrs by Western blot analysis relative to DMSO; summary of the method: as §2
[30] = molecular target: T1, Protein cereblon/von Hippel-Lindau disease tumor suppressor; assay: Protac activity at VHL/CRBN in HEK293 cells assessed as pVHL30 protein abundance at 5000 nM after 4 hrs by Western blot analysis relative to DMSO; summary of the method: as §3

Activity [1]: Active | Activity [2]: 15% | Activity [3]: 125% | Activity [4]: 98% | Activity [5]: 81% | Activity [6]: inactive | Activity [7]: 95% | Activity [8]: 110% | Activity [9]: 133% | Activity [10]: 130% | Activity [11]: 108% | Activity [12]: 33% | Activity [13]: 103% | Activity [14]: 87% | Activity [15]: 117% | Activity [16]: 23% | Activity [17]: 83% | Activity [18]: 89% | Activity [19]: 101% | Activity [20]: 113% | Activity [21]: 66% | Activity [22]: 142% | Activity [23]: 105% | Activity [24]: inactive | Activity [25]: 113% | DC50 [26]: 200 nM | Activity [27]: 6% | Activity [28]: 100% | Activity [29]: 49% | Activity [30]: 124%
SMILES: Cc1ncsc1-c1ccc(CNC(=O)[C@@H]2C[C@@H](O)CN2C(=O)[C@@H](NC(=O)COCCCCCOCCOCCCCCOCC(=O)NCCNc2cccc3c2C(=O)N(C2CCC(=O)NC2=O)C3=O)C(C)(C)C)cc1 (stereo not given in full)
